Test [1] has as its target Mitogen-activated protein kinase kinase kinase 2 (Homo sapiens) (UniProt Q9Y2U5). Kind of test: Inhibition of human MEKK2 at 1 uM using casein as substrate in presence of 33P-ATP by ProQinase assay.
Test [2] has as its target Discoidin domain-containing receptor 2 (Homo sapiens) (UniProt Q16832). Kind of test: Inhibition of human DDR2 at 1 uM using poly(Ala,Glu,Lys,Tyr) as substrate in presence of 33P-ATP by ProQinase assay.
Test [3] has as its target Serine/threonine-protein kinase PAK 4 (Homo sapiens) (UniProt O96013). Kind of test: Inhibition of recombinant human N-terminal GST-tagged PAK4 (2 to 519 residues) expressed in Escherichia coli assessed as remaining activity at 1 uM using RRRLSFAEPG as substrate incubated for 30 mins in presence of [gamma-33P]ATP by filter binding method relative to control.
Test [4] has as its target LKB1-STRAD-MO25 complex (Homo sapiens) (UniProt Q15831+Q7RTN6+Q9Y376). Kind of test: Inhibition of recombinant human N-terminal His6-tagged LKB1 (1 to 433 residues)/MO25 (1 to 341 residues)/STRAD (1 to 431 residues) expressed in baculovirus infected Sf21 cells assessed as remaining activity at 1 uM using LSNLYHQGKFLQTFCGSPLYRRR as substrate incubated for 30 mins in presence of [gamma-33P]ATP by filter binding method relative to control.

Test [5] deals with Tyrosine-protein kinase CSK (Homo sapiens) (UniProt P41240). Kind of test: Inhibition of human CSK at 1 uM using polyEY as substrate in presence of 33P-ATP by ProQinase assay.
A further test concerns U2OS. Kind of test: Inhibition of PI3K in human U2OS cells expressing FLAG-tagged SGK3 assessed as reduction in NDRG1 phosphorylation at T346 residues at 0.01 to 1 uM 1 hr by immunoblot analysis. Conditions: dose 0.01-1 µM. The test is classed as cell-based. Summed up:
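Flp-In T-REx U2OS cells were grown in McCoy medium with 10% FBS. Expression of C-terminally FLAG-tagged full-length SGK3 was induced with 0.01 mg/ml doxycycline for 24 h. Cells were treated with inhibitor for 1 h and lysed in phosphatase-inhibitor buffer. Lysates were cleared at 16000 g for 10 min at 4°C, protein was measured by Bradford, and phosphorylation was read by immunoblot with ECL detection.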

Test [6] deals with Bone morphogenetic protein receptor type-1A (Homo sapiens) (UniProt P36894). Kind of test: Inhibition of human BMPR1A at 1 uM using casein as substrate in presence of 33P-ATP by ProQinase assay.
The target in test [7] is Glycogen synthase kinase-3 beta (Homo sapiens) (UniProt P49841). Kind of test: Inhibition of recombinant human His6-tagged GSK3beta (2 to 420 residues) expressed in baculovirus infected Sf21 cells assessed as remaining activity at 1 uM using phospho-GS2 peptide as substrate incubated for 30 mins in presence of [gamma-33P]ATP by filter binding method relative to control.

The target in test [8] is Aurora kinase A (Homo sapiens) (UniProt O14965). Kind of test: Inhibition of human AuroraA at 1 uM using bio-4xCHKT as substrate in presence of 33P-ATP by ProQinase assay.
Test [9] addresses Serine/threonine-protein kinase Sgk2 (Homo sapiens) (UniProt Q9HBY8). Kind of test: Inhibition of human SGK2 at 1 uM using RBER-GSK3 as substrate in presence of 33P-ATP by ProQinase assay.
Test [10] concerns the target Mast/stem cell growth factor receptor Kit (Homo sapiens) (UniProt P10721). Kind of test: Inhibition of human KIT at 1 uM using polyEY as substrate in presence of 33P-ATP by ProQinase assay.
The target of test [11] is Cyclin-dependent kinase 4/cyclin D1 (Homo sapiens) (UniProt P11802+P24385). Kind of test: Inhibition of human CDK4/CyclinD1 at 1 uM using RBER-CHKtide, as substrate in presence of 33P-ATP by ProQinase assay. The test is classed as protein-complex assay.
The target in test [12] is Ribosomal protein S6 kinase alpha-2 (Homo sapiens) (UniProt Q15349). Kind of test: Inhibition of human RPS6KA2 at 1 uM using bio-4xCHKT as substrate in presence of 33P-ATP by ProQinase assay.
The target of test [13] is STE20/SPS1-related proline-alanine-rich protein kinase (Homo sapiens) (UniProt Q9UEW8). Kind of test: Inhibition of human STK39 at 1 uM using RBER-CDC25tide as substrate in presence of 33P-ATP by ProQinase assay.
Test [14] concerns the target Vascular endothelial growth factor receptor 2 (Homo sapiens) (UniProt P35968). Kind of test: Inhibition of human VEGFR2 at 1 uM using polyEY as substrate in presence of 33P-ATP by ProQinase assay.
Test [15] addresses CDK9/cyclin T1 (Homo sapiens) (UniProt O60563+P50750). Kind of test: Inhibition of recombinant human N-terminal GST-tagged CDK9 (1 to 372 residues)/Cyclin T1 (1 to 726 residues) expressed in baculovirus infected Sf21 cells assessed as remaining activity at 1 uM using YSPTSPSYSPTSPSYSPTSPKKK as substrate incubated for 30 mins in presence of [gamma-33P]ATP by filter binding method relative to control.

Test [16] concerns the target Protein kinase C epsilon type (Homo sapiens) (UniProt Q02156). Kind of test: Inhibition of human PKCepsilon at 1 uM using 3xChocktide-PKC as substrate in presence of 33P-ATP by ProQinase assay.
Test [17] has as its target Tyrosine-protein kinase BTK (Homo sapiens) (UniProt Q06187). Kind of test: Inhibition of recombinant human N-terminal His6-tagged BTK (2 to 659 residues) expressed in baculovirus infected Sf21 cells assessed as remaining activity at 1 uM using KVEKIGEGTYGVVYK as substrate incubated for 30 mins in presence of [gamma-33P]ATP by filter binding method relative to control.

In test [18] the target is Dual specificity tyrosine-phosphorylation-regulated kinase 3 (Homo sapiens) (UniProt O43781). Kind of test: Inhibition of human DYRK3 at 1 uM using RBER-IRStide as substrate in presence of 33P-ATP by ProQinase assay.
The target of test [19] is Mitogen-activated protein kinase 13 (Homo sapiens) (UniProt O15264). Kind of test: Inhibition of recombinant human GST-tagged P38delta (1 to 365 residues) expressed in Escherichia coli assessed as remaining activity at 1 uM using MBP as substrate incubated for 30 mins in presence of [gamma-33P]ATP by filter binding method relative to control.
Test [20] addresses Dual specificity protein kinase TTK (Homo sapiens) (UniProt P33981). Kind of test: Inhibition of human TTK at 1 uM using RBER-CHKtide as substrate in presence of 33P-ATP by ProQinase assay.
Test [21] addresses Ephrin type-B receptor 3 (Homo sapiens) (UniProt P54753). Kind of test: Inhibition of recombinant human N-terminal His6-tagged EPHB3 (561 to 998 residues) expressed in Escherichia coli assessed as remaining activity at 1 uM using Poly(Glu, Tyr) as substrate incubated for 30 mins in presence of [gamma-33P]ATP by filter binding method relative to control.

The source made the active and inactive calls. The rule behind the calls is not given here.

Sequence of Serine/threonine-protein kinase Sgk2 (Homo sapiens) (Q9HBY8 whole entry): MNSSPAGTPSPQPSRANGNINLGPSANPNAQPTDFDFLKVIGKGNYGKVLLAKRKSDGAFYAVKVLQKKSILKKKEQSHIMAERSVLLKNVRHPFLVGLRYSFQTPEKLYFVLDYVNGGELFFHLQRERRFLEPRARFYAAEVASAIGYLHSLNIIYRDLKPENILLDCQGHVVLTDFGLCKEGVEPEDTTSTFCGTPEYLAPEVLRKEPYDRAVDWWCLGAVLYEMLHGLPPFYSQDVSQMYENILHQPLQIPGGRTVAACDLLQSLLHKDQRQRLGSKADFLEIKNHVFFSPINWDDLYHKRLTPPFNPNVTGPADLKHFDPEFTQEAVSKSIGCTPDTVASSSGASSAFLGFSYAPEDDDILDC
Sequence of Vascular endothelial growth factor receptor 2 (Homo sapiens) (P35968 whole entry, the tested form may be a part): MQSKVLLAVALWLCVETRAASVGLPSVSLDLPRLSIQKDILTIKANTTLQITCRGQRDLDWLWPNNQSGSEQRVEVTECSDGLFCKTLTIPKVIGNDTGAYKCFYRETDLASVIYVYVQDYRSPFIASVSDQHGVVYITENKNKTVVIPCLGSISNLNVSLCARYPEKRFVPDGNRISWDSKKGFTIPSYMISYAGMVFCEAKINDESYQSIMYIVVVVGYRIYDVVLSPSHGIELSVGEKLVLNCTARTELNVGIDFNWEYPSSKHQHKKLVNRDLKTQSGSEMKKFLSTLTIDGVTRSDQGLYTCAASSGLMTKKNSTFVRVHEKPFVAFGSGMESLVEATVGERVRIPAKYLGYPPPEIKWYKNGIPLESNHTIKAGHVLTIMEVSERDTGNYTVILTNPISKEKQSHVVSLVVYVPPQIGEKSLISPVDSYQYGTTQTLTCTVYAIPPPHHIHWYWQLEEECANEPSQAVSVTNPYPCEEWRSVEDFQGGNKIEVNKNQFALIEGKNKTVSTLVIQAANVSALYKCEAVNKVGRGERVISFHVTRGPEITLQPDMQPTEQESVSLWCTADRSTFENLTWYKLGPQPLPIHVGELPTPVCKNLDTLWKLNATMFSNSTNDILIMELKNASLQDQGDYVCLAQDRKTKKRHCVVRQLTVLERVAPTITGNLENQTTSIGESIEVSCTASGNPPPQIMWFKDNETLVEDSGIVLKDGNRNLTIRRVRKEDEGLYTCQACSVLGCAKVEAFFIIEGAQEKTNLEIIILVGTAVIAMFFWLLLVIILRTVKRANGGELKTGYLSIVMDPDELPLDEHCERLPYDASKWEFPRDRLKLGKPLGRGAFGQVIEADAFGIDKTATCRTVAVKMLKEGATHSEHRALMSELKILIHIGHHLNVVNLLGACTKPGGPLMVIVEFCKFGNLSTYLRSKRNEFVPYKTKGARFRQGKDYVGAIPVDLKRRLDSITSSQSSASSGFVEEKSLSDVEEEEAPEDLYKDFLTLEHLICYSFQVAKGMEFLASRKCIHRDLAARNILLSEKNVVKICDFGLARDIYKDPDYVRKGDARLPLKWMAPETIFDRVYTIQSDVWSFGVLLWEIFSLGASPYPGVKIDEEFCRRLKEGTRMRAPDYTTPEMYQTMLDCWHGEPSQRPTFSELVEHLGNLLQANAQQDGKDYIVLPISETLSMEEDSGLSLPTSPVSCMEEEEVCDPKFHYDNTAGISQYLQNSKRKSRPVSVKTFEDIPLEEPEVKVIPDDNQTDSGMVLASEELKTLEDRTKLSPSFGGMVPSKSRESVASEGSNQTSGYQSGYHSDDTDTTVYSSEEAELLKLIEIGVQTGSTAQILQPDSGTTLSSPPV
Sequence of Dual specificity protein kinase TTK (Homo sapiens) (P33981 whole entry, the tested form may be a part): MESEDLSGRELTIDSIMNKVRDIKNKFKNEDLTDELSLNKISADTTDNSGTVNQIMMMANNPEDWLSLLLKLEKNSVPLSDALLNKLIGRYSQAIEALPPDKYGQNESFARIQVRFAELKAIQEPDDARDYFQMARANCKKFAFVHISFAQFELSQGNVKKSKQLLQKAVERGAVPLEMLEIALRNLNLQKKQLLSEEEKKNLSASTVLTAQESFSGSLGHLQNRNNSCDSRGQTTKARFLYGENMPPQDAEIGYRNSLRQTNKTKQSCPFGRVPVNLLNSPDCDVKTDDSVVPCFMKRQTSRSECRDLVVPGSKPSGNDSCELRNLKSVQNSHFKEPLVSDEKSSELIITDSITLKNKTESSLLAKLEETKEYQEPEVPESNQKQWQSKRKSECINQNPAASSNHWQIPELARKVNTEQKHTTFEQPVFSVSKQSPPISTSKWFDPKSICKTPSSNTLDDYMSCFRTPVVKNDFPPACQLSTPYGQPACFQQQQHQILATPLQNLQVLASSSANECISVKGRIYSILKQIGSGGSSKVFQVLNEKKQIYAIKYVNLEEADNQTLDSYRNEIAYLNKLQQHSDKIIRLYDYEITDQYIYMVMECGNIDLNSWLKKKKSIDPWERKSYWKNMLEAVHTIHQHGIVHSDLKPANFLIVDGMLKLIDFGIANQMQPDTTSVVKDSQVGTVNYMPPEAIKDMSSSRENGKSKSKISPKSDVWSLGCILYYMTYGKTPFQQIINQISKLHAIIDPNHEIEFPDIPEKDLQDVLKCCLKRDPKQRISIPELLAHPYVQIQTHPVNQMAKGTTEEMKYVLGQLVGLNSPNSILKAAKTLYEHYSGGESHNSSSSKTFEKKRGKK
Sequence of Tyrosine-protein kinase CSK (Homo sapiens) (P41240 2-450 limits assumed): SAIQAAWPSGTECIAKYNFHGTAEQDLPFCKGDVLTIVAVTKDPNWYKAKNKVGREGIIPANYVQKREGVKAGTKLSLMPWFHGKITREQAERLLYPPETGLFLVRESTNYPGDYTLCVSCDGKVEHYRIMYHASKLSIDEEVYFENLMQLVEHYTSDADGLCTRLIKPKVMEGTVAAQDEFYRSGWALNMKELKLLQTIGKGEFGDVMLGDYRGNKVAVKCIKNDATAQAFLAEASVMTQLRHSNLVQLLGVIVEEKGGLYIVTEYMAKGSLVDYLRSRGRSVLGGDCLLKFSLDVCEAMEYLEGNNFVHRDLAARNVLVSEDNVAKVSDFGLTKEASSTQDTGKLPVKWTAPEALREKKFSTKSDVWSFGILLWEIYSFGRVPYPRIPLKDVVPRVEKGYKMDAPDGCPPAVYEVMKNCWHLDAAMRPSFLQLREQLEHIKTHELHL
Sequence of Serine/threonine-protein kinase PAK 4 (Homo sapiens) (O96013 whole entry, looked up, the tested form may be a part): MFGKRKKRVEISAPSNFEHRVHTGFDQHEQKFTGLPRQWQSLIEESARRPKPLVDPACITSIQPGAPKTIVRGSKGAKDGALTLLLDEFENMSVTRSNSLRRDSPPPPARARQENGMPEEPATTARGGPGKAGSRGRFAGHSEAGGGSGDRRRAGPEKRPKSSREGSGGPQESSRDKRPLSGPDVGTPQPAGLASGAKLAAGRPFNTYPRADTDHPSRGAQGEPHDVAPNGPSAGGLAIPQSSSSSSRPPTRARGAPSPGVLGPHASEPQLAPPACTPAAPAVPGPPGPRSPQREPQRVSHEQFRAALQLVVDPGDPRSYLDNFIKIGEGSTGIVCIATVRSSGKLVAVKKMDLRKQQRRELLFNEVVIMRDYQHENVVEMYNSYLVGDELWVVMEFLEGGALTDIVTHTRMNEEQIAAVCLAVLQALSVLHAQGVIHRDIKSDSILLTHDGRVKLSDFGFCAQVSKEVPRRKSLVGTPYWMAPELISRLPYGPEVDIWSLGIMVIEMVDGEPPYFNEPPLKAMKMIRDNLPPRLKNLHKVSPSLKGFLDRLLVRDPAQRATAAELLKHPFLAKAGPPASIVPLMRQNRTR
Sequence of Mitogen-activated protein kinase kinase kinase 2 (Homo sapiens) (Q9Y2U5 whole entry, the tested form may be a part): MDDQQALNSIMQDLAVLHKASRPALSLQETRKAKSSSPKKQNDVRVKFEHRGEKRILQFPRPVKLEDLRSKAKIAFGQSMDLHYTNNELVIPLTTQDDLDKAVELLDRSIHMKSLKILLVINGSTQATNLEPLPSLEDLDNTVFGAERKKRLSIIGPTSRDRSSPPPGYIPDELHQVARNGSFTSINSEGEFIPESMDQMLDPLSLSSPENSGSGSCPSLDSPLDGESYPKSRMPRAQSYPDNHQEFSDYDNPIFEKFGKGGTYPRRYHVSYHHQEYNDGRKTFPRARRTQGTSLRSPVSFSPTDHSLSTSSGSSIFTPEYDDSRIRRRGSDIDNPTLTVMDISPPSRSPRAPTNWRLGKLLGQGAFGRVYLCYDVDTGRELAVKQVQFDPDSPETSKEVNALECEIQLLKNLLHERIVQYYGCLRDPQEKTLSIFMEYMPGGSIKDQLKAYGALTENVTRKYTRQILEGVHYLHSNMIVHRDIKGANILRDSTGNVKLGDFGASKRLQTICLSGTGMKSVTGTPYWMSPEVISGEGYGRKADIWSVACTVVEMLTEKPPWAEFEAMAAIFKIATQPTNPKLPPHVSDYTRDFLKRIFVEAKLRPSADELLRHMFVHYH
Sequence of Dual specificity tyrosine-phosphorylation-regulated kinase 3 (Homo sapiens) (O43781 whole entry, the tested form may be a part): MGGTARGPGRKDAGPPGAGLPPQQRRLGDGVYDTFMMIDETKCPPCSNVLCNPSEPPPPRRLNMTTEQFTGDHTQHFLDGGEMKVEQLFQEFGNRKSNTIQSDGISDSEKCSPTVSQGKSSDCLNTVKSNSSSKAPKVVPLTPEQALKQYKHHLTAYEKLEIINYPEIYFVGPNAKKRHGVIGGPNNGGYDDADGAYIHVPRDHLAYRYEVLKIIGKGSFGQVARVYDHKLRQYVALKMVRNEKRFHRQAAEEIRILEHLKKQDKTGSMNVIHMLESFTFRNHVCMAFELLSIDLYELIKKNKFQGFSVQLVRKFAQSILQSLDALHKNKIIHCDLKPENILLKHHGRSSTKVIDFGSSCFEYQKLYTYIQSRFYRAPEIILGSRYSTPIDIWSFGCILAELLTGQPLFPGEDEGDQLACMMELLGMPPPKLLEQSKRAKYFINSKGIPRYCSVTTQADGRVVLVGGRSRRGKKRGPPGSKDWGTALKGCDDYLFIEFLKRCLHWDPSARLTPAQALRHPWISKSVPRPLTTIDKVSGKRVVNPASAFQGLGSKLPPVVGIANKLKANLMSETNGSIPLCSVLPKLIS

Consider `CC(C)(O)CNc1ncc(-c2ccnc(Nc3ccnc(Cl)c3)n2)c(CC2CC2)n1`, for which the inhibition result in test [1], in test [2], in test [5], in test [6], in [8] and in test [9] was “inactive” in each case. Further, the inhibition entry in [10], in test [11], in [12], in test [13], in [14] and in test [16] was “inactive” in each case. The inhibition entry in test [18] and in test [20] was “inactive” each time. For the same molecule, the Activity in [3] was 103%; in [4], 106%; in [7], 51%; in [15] it was 91%; in test [17], 108%; in test [19], 111%. Besides, in test [21], the Activity is 111%. Besides, the inhibition entry in the test with U2OS was “Active”.

The values above are taken from ChEMBL document CHEMBL5705899 (Biochem J, 2014).
